Laboratory results taken from ChEMBL document CHEMBL1153853, “Colon-specific mutual amide prodrugs of 4-aminosalicylic acid for their mitigating effect on experimental colitis in rats” (Eur J Med Chem, 2009).
Activity calls are given as the source filed them. The rule behind the calls is not given here.

Legend:
[1] = organism: Rattus norvegicus; assay: Antiinflammatory activity against TNBS-induced Wistar rat colitis model assessed as decrease in severity of inflammation treated rectally 3 days after TNBS induction measured on day 7; assay type: functional, organism-based; settings: in the assay text read “treated orally” for “treated rectally”
Procedure, shortened: (§1)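 TNBS colitis in Wistar rats (100 mg/kg in 50% ethanol, intrarectal, 48 h fast), left untreated 3 days before dosing, vehicle 1% carboxymethylcellulose. Weight loss, stool consistency and rectal bleeding scored daily over 11 days; the daily clinical activity score is the average of the three, 0 (healthy) to 4 (maximal colitis); mean of six rats.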

[2] = organism: Rattus norvegicus; assay: Antiinflammatory activity against TNBS-induced Wistar rat colitis model assessed as decrease in ratio of colon to body weight treated rectally 3 days after TNBS induction for 8 days measured after 24 hrs of last treatment; assay type: functional, organism-based; settings: in the assay text read “treated orally” for “treated rectally”
Procedure, shortened: (§2)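 Wistar rats (200–250 g, 12–15 weeks, n = 6/group), fasted 48 h, given TNBS 100 mg/kg in 50% ethanol (500 µl) intrarectally 8 cm via catheter under light ether; untreated 3 days, then dosed (controls got 1% carboxymethylcellulose); 11-day study. Sacrificed 24 h after last dose under isoflurane; 8 cm colon excised, colon/body weight ratio taken; mean of six.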

[3] = test system: Rattus norvegicus; assay: Antiinflammatory activity against TNBS-induced Wistar rat colitis model assessed as decrease in severity of inflammation treated po 3 days after TNBS induction measured on day 7; assay type: functional, organism-based; procedure, shortened: as §1
[4] = test system: Rattus norvegicus; assay: Antiinflammatory activity against TNBS-induced po dosed Wistar rat colitis model assessed as inhibition of MPO activity in neutrophils per 100 mg of tissue; assay type: functional
Procedure, shortened: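 Colonic tissue from TNBS-colitis rats given oral treatment; MPO measured by the Krawisz method, one unit degrading […] hydrogen peroxide at 25 °C; reported as mU per 100 mg wet tissue.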

[5] = test system: Rattus norvegicus; assay: Inhibition of TNBS-induced morphological change in rectaly administered Wistar rat colon; assay type: functional, organism-based
[6] = organism: Rattus norvegicus; assay: Antiinflammatory activity against TNBS-induced Wistar rat colitis model assessed as decrease in severity of inflammation treated rectally 3 days after TNBS induction for 8 days measured after 24 hrs of last treatment; assay type: functional, organism-based; procedure, shortened: as §1
[7] = test system: Rattus norvegicus; assay: Ulcerogenic effect in rat colon assessed as ulcer index at 1154.30 mg/kg by Rainsford's cold stress method; assay type: toxicity, organism-based; design: dose 1154.3 mg/kg; settings: in vivo, 1154.3 mg/kg
[8] = Partition coefficient, log p in n-octanol/phosphate buffer at pH 7.4; assay type: physicochemical
Procedure, shortened: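 Partitioning between n-octanol and phosphate buffer pH 7.4 at 25 ± 1 °C.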

[9] = test system: Rattus norvegicus; assay: Ulcerogenic effect in rat colon assessed as ulcer index at 3000 mg/kg by Rainsford's cold stress method; assay type: toxicity, organism-based; design: dose 3000 mg/kg; settings: in vivo
[10] = test system: Rattus norvegicus; assay: Half life in TNBS-induced po dosed Wistar rat colitis model assessed as assessed as release of 5-aminosalicylic acid; assay type: ADME, organism-based; settings: in vivo
[11] = test system: Liver; assay: Toxicity in rat liver; assay type: tissue-based; settings: in vivo
[12] = Half life in rat fecal matter assessed as release of 4-aminosalicylic acid; assay type: ADME, tissue-based, Feces; settings: in vitro
Procedure, shortened: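 Prodrug in phosphate buffer pH 7.4 (250 µg/ml, diluted to 50 µg/ml in 5 ml) added to 1 g fresh rat feces; incubated 37 °C anaerobically in a CO2 incubator for up to 20 h. Remaining prodrug read by UV at 255 nm (4AP) or 290 nm (4AT) against calibration curves; first-order fits, triplicate, mean K.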

[13] = test system: Rattus norvegicus; assay: Ulcerogenic effect in rat colon assessed as ulcer index at 2263.75 mg/kg by Rainsford's cold stress method; assay type: toxicity, organism-based; design: dose 2263.75 mg/kg; settings: in vivo
[14] = test system: Rattus norvegicus; assay: Half life in TNBS-induced po dosed Wistar rat colitis model assessed as assessed as release of 4-aminosalicylic acid; assay type: ADME, organism-based; settings: in vivo
[15] = test system: Pancreas; assay: Toxicity in rat pancreas; assay type: tissue-based; settings: in vivo
[16] = test system: Rattus norvegicus; assay: Antiinflammatory activity against TNBS-induced Wistar rat colitis model assessed as decrease in ratio of colon to body weight treated po 3 days after TNBS induction for 8 days measured after 24 hrs of last treatment; assay type: functional; procedure, shortened: as §2
[17] = Stability assessed as half life in phosphate buffer at pH 7.4; assay type: physicochemical
Procedure, shortened: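 Same set-up in phosphate buffer pH 7.4 (0.05 M, ionic strength 0.5 with KCl), 37 ± 1 °C, 10 h. Remaining prodrug read by UV at 255 and 290 nm; first-order kinetics, triplicate.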

[18] = Aqueous solubility of the compound; assay type: physicochemical; settings: water (aqueous)
Procedure, shortened: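 Solubility in distilled water at room temperature (25 ± 1 °C).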

[19] = Stability assessed as half life in hydrochloric acid buffer at pH 1.2; assay type: physicochemical
Procedure, shortened: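 10 mg prodrug in 900 ml HCl buffer pH 1.2 (0.05 M, ionic strength 0.5 set with KCl) at 37 ± 1 °C for 10 h. Remaining prodrug followed by UV at 251 and 285 nm; first-order kinetics, triplicate.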

[20] = test system: Rattus norvegicus; assay: Ulcerogenic effect in rat colon assessed as ulcer index at 2258.01 mg/kg by Rainsford's cold stress method; assay type: toxicity, organism-based; design: dose 2258.01 mg/kg; settings: in vivo

| SMILES | logD [8] | t1/2 [10] | t1/2 [12] | t1/2 [14] | half-life [17] | solubility [18] | half-life [19] | Activity [1] | Activity [2] | Activity [3] | Activity [4] | Activity [5] | Activity [6] | UI [7] | UI [9] | Activity [11] | UI [13] | Activity [15] | Ratio [16] | UI [20] |
| --- | --- | --- | --- | --- | --- | --- | --- | --- | --- | --- | --- | --- | --- | --- | --- | --- | --- | --- | --- | --- |
| N[C@@H](Cc1c[nH]c2ccccc12)C(=O)O [TRYPTOPHAN] | – | – | – | – | – | – | – | Active | Active | Active | 72.25 mU | Active | Active | – | – | – | – | – | – | – |
| Nc1ccc(O)c(C(=O)O)c1 [MESALAMINE] | – | – | – | – | – | – | – | Active | – | Active | 60.85 mU | – | – | 60.03 | – | – | – | – | – | – |
| N[C@H](Cc1ccccc1)C(=O)O [D-PHENYLALANINE] | – | – | – | – | – | – | – | Active | Active | Active | 61.43 mU | Active | Active | – | – | – | – | – | – | – |

The next lines start with results.

| logD [8] | t1/2 [10] | t1/2 [12] | t1/2 [14] | half-life [17] | solubility [18] | half-life [19] | SMILES | Activity [1] | Activity [2] | Activity [3] | Activity [4] | Activity [5] | Activity [6] | UI [7] | UI [9] | Activity [11] | UI [13] | Activity [15] | Ratio [16] | UI [20] |
| --- | --- | --- | --- | --- | --- | --- | --- | --- | --- | --- | --- | --- | --- | --- | --- | --- | --- | --- | --- | --- |
| 1.01 | – | – | – | – | – | – | Nc1ccc(C(=O)O)c(O)c1 [AMINOSALICYLIC ACID] | Active | Active | Active | 70.51 mU | – | – | 69.61 | – | – | – | – | – | – |
| – | 2 h | – | – | – | – | – | O=C(O)c1cc(/N=N/c2ccc(S(=O)(=O)Nc3ccccn3)cc2)ccc1O [SULFASALAZINE] | Active | – | Active | 46.63 mU | – | – | – | 5.83 | – | – | – | – | – |
| – | 2 h | – | – | – | – | – | Nc1ccc(S(=O)(=O)Nc2ccccn2)cc1 [SULFAPYRIDINE] | – | – | – | – | – | – | – | – | – | – | – | – | – |
| -0.21 | – | 6.87 h | 6 h | > 10 h | 330 mg/mL | > 10 h | Nc1ccc(C(=O)N[C@H](Cc2ccccc2)C(=O)[O-])c(O)c1.[Na+] | Active | Active | Active | 46.57 mU | – | – | – | – | Non-toxic | 6 | Non-toxic | 0.0073 | – |
| -0.19 | – | 5.72 h | 6 h | > 10 h | 260 mg/mL | > 10 h | Nc1ccc(C(=O)N[C@@H](Cc2c[nH]c3ccccc23)C(=O)[O-])c(O)c1.[Na+] | Active | Active | Active | 49.24 mU | – | – | – | – | Non-toxic | – | Non-toxic | 0.0071 | 8.4 |
